Key:
Cruzipain = Cruzipain (Trypanosoma cruzi, UniProt P25779); test: Inhibition of Trypanosoma cruzi recombinant cruzain using Z-FR-AMC as substrate after 5 mins by fluorescence assay
Trypanosoma cruzi = test: Antitrypanosomal activity against Trypanosoma cruzi infected in C2C12 cells after 72 hrs by DAPI staining; assay type: functional, organism-based; conditions: C2C12, 72 h
MDCK = test: Apparent permeability from apical to basolateral side in MDCK cells assessed as per 10^-6 cells; assay type: ADME, cell-based, Canis lupus familiaris; conditions: dog
Cytochrome P450 3A4 = Cytochrome P450 3A4 (Homo sapiens, UniProt P08684); test: Inhibition of CYP3A4 (unknown origin); assay type: ADME
[1] = Volume of distribution at steady state in mouse at 10 mg/kg, iv; assay type: ADME, organism-based; conditions: in vivo, read-out: Vdss
How it was run: (§1)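 Mouse PK study with two dosing arms: 40 mg/kg orally and 10 mg/kg intravenously. The parameters derived were AUC, T1/2, CL, Vss and F%.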

[2] = Half life in mouse at 40 mg/kg, po; assay type: ADME, organism-based; conditions: in vivo; how it was run: as §1
[3] = Clearance in mouse at 10 mg/kg, iv; assay type: ADME, organism-based; conditions: in vivo; how it was run: as §1
[4] = Half life in mouse at 10 mg/kg, iv; assay type: ADME, organism-based; conditions: in vivo; how it was run: as §1
[5] = AUC in mouse at 10 mg/kg, iv; assay type: ADME, organism-based; conditions: in vivo
[6] = AUC in mouse at 40 mg/kg, po; assay type: ADME, organism-based; conditions: in vivo
[7] = Cmax in mouse at 40 mg/kg, po; assay type: ADME, organism-based; set-up: dose 40 mg/kg, route oral; conditions: in vivo
How it was run: (§2)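 In vivo mouse pharmacokinetic study with two arms, intravenous at 10 mg/kg and oral at 40 mg/kg. Exposure parameters derived were AUC, T1/2, CL, Vss and oral bioavailability (F%).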

Mus musculus = test: Oral bioavailability in mouse at 40 mg/kg; assay type: ADME, organism-based; conditions: in vivo; how it was run: as §1
[8] = Cmax in mouse at 10 mg/kg, iv; assay type: ADME, organism-based; set-up: dose 10 mg/kg, route intravenous; conditions: in vivo; how it was run: as §2
[9] = Half life in mice after oral dosing; conditions: in vivo

Sequence of Cytochrome P450 3A4 (P08684 whole entry): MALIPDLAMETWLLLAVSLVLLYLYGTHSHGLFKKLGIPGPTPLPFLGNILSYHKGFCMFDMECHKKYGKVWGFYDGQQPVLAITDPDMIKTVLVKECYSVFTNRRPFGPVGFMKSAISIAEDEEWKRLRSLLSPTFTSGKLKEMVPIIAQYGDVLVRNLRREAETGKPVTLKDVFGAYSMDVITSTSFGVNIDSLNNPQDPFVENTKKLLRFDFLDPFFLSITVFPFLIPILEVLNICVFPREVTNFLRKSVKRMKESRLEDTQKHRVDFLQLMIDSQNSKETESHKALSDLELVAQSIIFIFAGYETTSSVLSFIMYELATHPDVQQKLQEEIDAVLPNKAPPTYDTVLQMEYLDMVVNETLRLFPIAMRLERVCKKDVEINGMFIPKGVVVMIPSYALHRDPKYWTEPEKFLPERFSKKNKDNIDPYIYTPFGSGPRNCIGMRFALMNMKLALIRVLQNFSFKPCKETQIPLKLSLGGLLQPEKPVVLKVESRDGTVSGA
Sequence of Cruzipain (P25779 whole entry): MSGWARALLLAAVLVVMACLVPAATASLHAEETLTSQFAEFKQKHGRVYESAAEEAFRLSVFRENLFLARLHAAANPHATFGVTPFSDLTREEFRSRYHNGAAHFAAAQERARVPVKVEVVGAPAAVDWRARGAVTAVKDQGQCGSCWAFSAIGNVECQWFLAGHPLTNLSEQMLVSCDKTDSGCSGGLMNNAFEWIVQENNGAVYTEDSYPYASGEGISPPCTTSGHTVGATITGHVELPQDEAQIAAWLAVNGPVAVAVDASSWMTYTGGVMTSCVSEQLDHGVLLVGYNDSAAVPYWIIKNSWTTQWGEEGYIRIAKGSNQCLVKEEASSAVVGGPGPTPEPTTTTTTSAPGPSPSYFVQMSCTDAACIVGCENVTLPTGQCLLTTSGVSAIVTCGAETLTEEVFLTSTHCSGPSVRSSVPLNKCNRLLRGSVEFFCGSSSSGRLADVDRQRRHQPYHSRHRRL

In the case of `C[C@@](NCc1ccc2occc2c1)(c1cn(C(CCS(C)(=O)=O)C(=O)COc2c(F)c(F)cc(F)c2F)nn1)C1CCCC1` (some centres undefined), the IC50 (Cruzipain) is reported as 790 nM and the IC50 (Trypanosoma cruzi) is reported as 5 nM.

With `CCCCC(C(=O)COc1c(F)c(F)cc(F)c1F)n1cc([C@@](C)(NC(=O)c2ccc3ncccc3c2)C(C)C)nn1` (some centres undefined) the IC50 (Cruzipain) was 1350 nM and the IC50 (Trypanosoma cruzi) was 700 nM.

In the case of `CC(C)[C@](C)(NCc1ccc2ncccc2c1)c1cn(C(CCS(C)(=O)=O)C(=O)COc2c(F)c(F)cc(F)c2F)nn1` (some centres undefined), the Papp (MDCK) is reported as 3.49 ×10⁻⁶ cm/s, the IC50 (Cruzipain) is reported as 560 nM and the IC50 (Cytochrome P450 3A4) is reported as 1200 nM. For the same compound, the IC50 (Trypanosoma cruzi) was 380 nM.

Work on `COCCC(C(=O)COc1c(F)c(F)cc(F)c1F)n1cc([C@@](C)(NCc2ccc3ncccc3c2)C(C)C)nn1` (some centres undefined) yielded an IC50 (Cruzipain) of 340 nM and an IC50 (Trypanosoma cruzi) of 2 nM.

Work on `CCCCC(C(=O)COc1c(F)c(F)cc(F)c1F)n1cc([C@@](C)(NCc2ccncc2)C(C)C)nn1` (some centres undefined) yielded an IC50 (Cruzipain) of 1100 nM and an IC50 (Trypanosoma cruzi) of 143 nM.

For `CCCCC(C(=O)COc1c(F)c(F)cc(F)c1F)n1cc([C@@](C)(NC(=O)c2ccncc2)C(C)C)nn1` (some centres undefined), the IC50 (Cruzipain) was 23000 nM and the IC50 (Trypanosoma cruzi) was 1600 nM.

Work on `CCCCC(C(=O)COc1c(F)c(F)cc(F)c1F)n1cc([C@@](C)(NCc2ccc3ncsc3c2)C(C)C)nn1` (some centres undefined) yielded a Vd [1] of 6.5 L/kg, a Papp (MDCK) of 2.26 ×10⁻⁶ cm/s and a half-life [2] of 3.41 h. For the same compound, the clearance [3] was 16.6 mL/min/kg, the IC50 (Cruzipain) was 37 nM and the half-life [4] was 5.67 h. The IC50 (Cytochrome P450 3A4) was 300 nM, the AUC [5] was 9610 ng·h/mL and the AUC [6] was 6570 ng·h/mL. The IC50 (Trypanosoma cruzi) was 2 nM, the Cmax [7] was 1230 ng/mL and the F (Mus musculus) was 19.1%.

Compound `CCCCC(C(=O)COc1c(F)c(F)cc(F)c1F)n1cc([C@@](C)(NC(=O)c2ccc3ncsc3c2)C(C)C)nn1` (some centres undefined) has an IC50 (Cruzipain) of 3590 nM and an IC50 (Trypanosoma cruzi) of 650 nM.

With `CC(C)[C@](C)(NCc1ccc2ncsc2c1)c1cn(C(CCS(C)(=O)=O)C(=O)COc2c(F)c(F)cc(F)c2F)nn1` (some centres undefined) the IC50 (Cruzipain) was 125 nM and the IC50 (Trypanosoma cruzi) was 12 nM.

Compound `COCCC(C(=O)COc1c(F)c(F)cc(F)c1F)n1cc([C@@](C)(NCc2ccc3ncsc3c2)C(C)C)nn1` (some centres undefined) has an IC50 (Cruzipain) of 63 nM and an IC50 (Trypanosoma cruzi) of 44 nM.

In the case of `CCCCC(C(=O)COc1c(F)c(F)cc(F)c1F)n1cc([C@@](C)(NCc2ccc3ncsc3c2)C2CCCC2)nn1` (some centres undefined), the IC50 (Cruzipain) is reported as 5 nM and the IC50 (Trypanosoma cruzi) is reported as 3 nM.

Compound `C[C@@](NCc1ccc2ncsc2c1)(c1cn(C(CCS(C)(=O)=O)C(=O)COc2c(F)c(F)cc(F)c2F)nn1)C1CCCC1` (some centres undefined) has a Papp (MDCK) of 6.8 ×10⁻⁶ cm/s, an IC50 (Cruzipain) of 25 nM and an IC50 (Cytochrome P450 3A4) of 200 nM. The IC50 (Trypanosoma cruzi) was 10 nM.

Work on `COCCC(C(=O)COc1c(F)c(F)cc(F)c1F)n1cc([C@@](C)(NCc2ccc3ncsc3c2)C2CCCC2)nn1` (some centres undefined) yielded an IC50 (Cruzipain) of 124 nM and an IC50 (Trypanosoma cruzi) of 7 nM.

Work on `CC(C)[C@](C)(NCc1ccc2occc2c1)c1cn(C(CCS(C)(=O)=O)C(=O)COc2c(F)c(F)cc(F)c2F)nn1` (some centres undefined) yielded an IC50 (Cruzipain) of 880 nM and an IC50 (Trypanosoma cruzi) of 3 nM.

For `CCCCC(C(=O)COc1c(F)c(F)cc(F)c1F)n1cc([C@@](C)(NCc2ccn3nccc3n2)C(C)C)nn1` (some centres undefined), the Papp (MDCK) was 15.1 ×10⁻⁶ cm/s, the IC50 (Cruzipain) was 75 nM and the IC50 (Cytochrome P450 3A4) was 314 nM. For the same compound, the IC50 (Trypanosoma cruzi) was 8 nM.

In the case of `CCCCC(C(=O)COc1c(F)c(F)cc(F)c1F)n1cc([C@@](C)(NCc2ccn3nccc3n2)C2CCCC2)nn1` (some centres undefined), the Vd [1] is reported as 4.19 L/kg, the Papp (MDCK) is reported as 2.9 ×10⁻⁶ cm/s and the half-life [2] is reported as 2.32 h. For the same compound, the clearance [3] was 30.7 mL/min/kg, the IC50 (Cruzipain) was 3 nM and the half-life [4] was 3.04 h. The IC50 (Cytochrome P450 3A4) was 263 nM, the AUC [5] was 5370 ng·h/mL and the AUC [6] was 8110 ng·h/mL. For the same compound, the F (Mus musculus) was 37%.

Compound `CC(C)[C@](C)(NCc1ccn2nccc2n1)c1cn(C(CCS(C)(=O)=O)C(=O)COc2c(F)c(F)cc(F)c2F)nn1` (some centres undefined) has an IC50 (Cruzipain) of 467 nM and an IC50 (Trypanosoma cruzi) of 2340 nM.

With `COCCC(C(=O)COc1c(F)c(F)cc(F)c1F)n1cc([C@@](C)(NCc2ccn3nccc3n2)C2CCCC2)nn1` (some centres undefined) the IC50 (Cruzipain) was 2820 nM and the IC50 (Trypanosoma cruzi) was 20 nM.

Work on `CCCCC(C(=O)COc1c(F)c(F)cc(F)c1F)n1cc([C@@](C)(NCc2ccc3ncccc3c2)C2CCCC2)nn1` (some centres undefined) yielded a Vd [1] of 5.4 L/kg, a Papp (MDCK) of 0.48 ×10⁻⁶ cm/s and a half-life [2] of 3 h. For the same compound, the clearance [3] was 19 mL/min/kg, the IC50 (Cruzipain) was 27 nM and the half-life [4] was 4.2 h. It also gave an IC50 (Cytochrome P450 3A4) of 260 nM, an AUC [5] of 8710 ng·h/mL and an AUC [6] of 8100 ng·h/mL. It also gave an IC50 (Trypanosoma cruzi) of 15 nM and an F (Mus musculus) of 23%.

`CCCCC(C(=O)COc1c(F)c(F)cc(F)c1F)n1cc([C@@](C)(NCc2ccc3ncccc3c2)C(C)C)nn1` (some centres undefined) showed a Cmax [8] of 4130 ng/mL, a Vd [1] of 4.2 L/kg and a Papp (MDCK) of 3.02 ×10⁻⁶ cm/s. The half-life [9] was 3.3 h, the half-life [2] was 3.34 h and the clearance [3] was 36.2 mL/min/kg. For the same compound, the half-life [4] was 2.95 h, the IC50 (Cytochrome P450 3A4) was 3800 nM and the AUC [5] was 4670 ng·h/mL. For the same compound, the AUC [6] was 3860 ng·h/mL, the IC50 (Trypanosoma cruzi) was 22 nM and the Cmax [7] was 833 ng/mL. The F (Mus musculus) was 21%.

From ChEMBL document CHEMBL3627660, “Tetrafluorophenoxymethyl ketone cruzain inhibitors with improved pharmacokinetic properties as therapeutic leads for Chagas' disease” (Bioorg Med Chem Lett, 2015)
